What was measured:
[1] = species: Mus musculus; experiment: Agonist vas deferens(MVD); format: functional
How it was run: (§1)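 Electrically stimulated mouse vas deferens. Agonism read as a drop in twitch height. Compounds were first tested at 1 μM. Full agonists were then run at 4-6 concentrations to build a dose-response curve and give the IC50 for half-maximal response (n ≥ 3). Partial responders were reported as percent of maximal agonist response.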

[2] = target: Delta-type opioid receptor (Mus musculus) (UniProt P32300); experiment: Antagonistic activity expressed as IC50 ratio against DADLE-Opioid receptor delta 1 in smooth muscle preparations of mouse vas deferens(MVD); format: functional
How it was run: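 Electrically stimulated mouse vas deferens. The preparation was preincubated 15 min with test compound (100 nM) before challenge with the standard δ agonist DADLE. The ratio is DADLE IC50 with antagonist divided by control IC50 of DADLE alone (n ≥ 3).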

[3] = species: Cavia porcellus; experiment: (§2) Agonist activity (ability to decrease the twitch height of the electrically stimulated smooth muscle) in electrically stimulated guinea pig ileum(GPI); format: functional, organism-based; details: Muscle tissue
How it was run: as §1, with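 “guinea pig ileum.” for “mouse vas deferens.”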

[4] = species: Cavia porcellus; experiment: as §2; format: functional, Muscle tissue
How it was run: as §1, with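 “guinea pig ileum.” for “mouse vas deferens.”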

[5] = target: Kappa-type opioid receptor (Cavia porcellus) (UniProt P41144); experiment: Antagonistic activity expressed as IC50 ratio against ethylketazocine (EK) Opioid receptor kappa 1 in smooth muscle preparations; format: functional
How it was run: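 Electrically stimulated guinea pig ileum. The preparation was preincubated 15 min with test compound (100 nM) before challenge with a standard agonist: morphine for μ, ethylketazocine for κ. The ratio is agonist IC50 with antagonist divided by control IC50 of agonist alone (n ≥ 3).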

[6] = species: Cavia porcellus; experiment: Antagonist potency (Ke) was evaluated in guinea pig ileum(GPI); format: functional
How it was run: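 Antagonist potency came from IC50-ratio tests in which smooth muscle was preincubated 15 min with antagonist before agonist challenge.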

[7] = species: Cavia porcellus; experiment: Agonist activity (ability to decrease the twitch height of the electrically stimulated smooth muscle) in electrically stimulated guinea pig ileum (GPI); format: functional
How it was run: as §1, with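 “guinea pig ileum.” for “mouse vas deferens.”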

Sequence of Kappa-type opioid receptor (Cavia porcellus) (P41144 whole entry): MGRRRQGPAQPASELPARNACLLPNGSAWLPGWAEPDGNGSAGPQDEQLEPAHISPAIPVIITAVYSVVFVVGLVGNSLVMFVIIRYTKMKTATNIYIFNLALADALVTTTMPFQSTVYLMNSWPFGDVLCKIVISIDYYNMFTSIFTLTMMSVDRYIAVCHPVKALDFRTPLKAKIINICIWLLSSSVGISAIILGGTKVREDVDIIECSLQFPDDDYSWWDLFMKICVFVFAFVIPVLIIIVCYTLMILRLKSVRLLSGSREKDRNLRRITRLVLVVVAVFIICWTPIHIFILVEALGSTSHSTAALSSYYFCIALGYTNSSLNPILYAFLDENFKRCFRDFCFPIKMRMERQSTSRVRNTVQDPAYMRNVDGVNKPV
Sequence of Delta-type opioid receptor (Mus musculus) (P32300 whole entry): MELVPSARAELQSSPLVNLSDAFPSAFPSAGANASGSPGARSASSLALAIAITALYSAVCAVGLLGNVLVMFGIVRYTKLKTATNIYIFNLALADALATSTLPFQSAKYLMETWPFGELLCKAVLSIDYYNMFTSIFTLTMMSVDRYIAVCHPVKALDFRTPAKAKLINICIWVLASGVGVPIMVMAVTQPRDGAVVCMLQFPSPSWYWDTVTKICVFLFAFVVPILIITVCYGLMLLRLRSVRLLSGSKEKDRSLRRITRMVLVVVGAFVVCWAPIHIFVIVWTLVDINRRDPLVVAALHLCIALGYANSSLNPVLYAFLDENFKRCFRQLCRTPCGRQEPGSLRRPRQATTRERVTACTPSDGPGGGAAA

| SMILES | Max response [1] [%] | IC50 ratio [2] | IC50 [3] [nM] | Max response [4] [%] | IC50 ratio [5] | Ke [6] | Max response [7] [%] |
| --- | --- | --- | --- | --- | --- | --- | --- |
| CN1CCC23c4c5ccc(O)c4O[C@H]2C(=O)C2(Cc4ccccc4C2)CC3C1C5 (some centres not stated) | 58.6 | 0.85 | 153 | – | – | – | – |
| Oc1ccc2c3c1O[C@H]1c4[nH]c5ccccc5c4C[C@@]4(O)[C@@H](C2)N(CC2CC2)CC[C@]314 [NALTRINDOLE] | 37.1 | – | – | 7.6 | – | – | – |
| CN1CC[C@]23c4c5ccc(O)c4O[C@H]2C(=O)C2(Cc4ccccc4C2)C[C@@]3(O)[C@H]1C5 [SPIROINDANYLOXYMORPHONE] | – | – | – | 55 | 1 | – | – |
| Oc1ccc2c3c1O[C@H]1c4[nH]c5ccccc5c4CC4C(C2)N(CC2CC2)CCC341 (some centres not stated) | 22.6 | 34.6 | – | – | 1.64 | 2.98 | 16.85 |

Source: ChEMBL document CHEMBL1131025, “14-Desoxy analogues of naltrindole and 7-spiroindanyloxymorphone: the role of the 14-hydroxy group at delta opioid receptors” (J Med Chem, 1998)
